# Source: ChEMBL document CHEMBL1154223, “Oxygenated lignans from the fruits of Schisandra arisanensis” (2009)
# Assays:
# Format in all cases: functional
# PBMC [1] = assay: Inhibition of human PBMC proliferation assessed as [3H]thymidine uptake at 100 uM after 3 days by scintillation counting
# Outline: (§1)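 Human PBMC at 2 × 10^6 cells/mL were plated with or without PHA and exposed to test compound at 100 µM. Cultures were kept at 37 °C in humidified 5% CO2-air for 3 days, then pulsed with tritiated thymidine at 1 µCi/well for 16 h. Cells were harvested onto glass fiber filters, and radioactivity was counted by scintillation. Results are given as % inhibition.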
# PBMC [2] = assay: Inhibition of 5 ug/ml PHA-stimulated human PBMC proliferation assessed as [3H]thymidine uptake at 100 uM after 3 days by scintillation counting; outline: as §1
# PBMC [3] = assay: Inhibition of 0.2 ug/ml PHA-stimulated human PBMC proliferation assessed as [3H]thymidine uptake at 100 uM after 3 days by scintillation counting; outline: as §1
# PBMC [4] = assay: Inhibition of 5 ug/ml PHA-stimulated human PBMC proliferation assessed as [3H]thymidine uptake at 5 uM after 3 days by scintillation counting
# PBMC [5] = assay: Inhibition of human PBMC proliferation assessed as [3H]thymidine uptake at 5 uM after 3 days by scintillation counting
SMILES,inhibition at 100 µM (PBMC [1]),inhibition (INH) (PBMC [2]),inhibition (INH) (PBMC [3]),inhibition (INH) (PBMC [4]),inhibition at 5 µM (PBMC [5])
C/C=C(/C)C(=O)O[C@H]1c2cc(OC)c(OC)c(OC)c2-c2c(cc(O)c(OC)c2OC)C[C@@H](C)[C@@]1(C)O,44.5%,44.3%,67%,–,–
COc1cc([C@@H]2c3cc(OC)c(OC)cc3C(=O)[C@@H](C)[C@H]2C)ccc1O,61%,95.6%,82.7%,–,–
C/C=C(/C)C(=O)O[C@H]1c2cc3c(c(OC)c2-c2c(cc(OC)c(OC)c2O)C[C@H](C)[C@]1(C)O)OCO3,12.7%,14.6%,16.4%,–,–
CC=C(C)C(=O)O[C@H]1c2cc3c(c(OC)c2-c2c(cc(OC)c(OC)c2OC)C[C@H](C)[C@]1(C)O)OCO3,36.1%,58.9%,75.2%,–,–
C/C=C(/C)C(=O)O[C@H]1c2cc(OC)c(OC)c(O)c2-c2c(cc3c(c2OC)OCO3)C[C@@H](C)[C@@]1(C)O,47%,66.6%,74%,–,–
COc1cc2c(c(O)c1OC)-c1c(cc(O)c(OC)c1OC)C[C@H](C)[C@H](C)C2 [ARISANSCHININ F],58.5%,92.9%,81.7%,–,–
COc1cc2c(c(O)c1OC)-c1c(cc(O)c(OC)c1OC)C[C@@H](C)[C@@H](C)C2 [ARISANSCHININ G],54.7%,92.5%,76.3%,–,–
COc1cc([C@@H]2c3cc(OC)c(O)cc3C(=O)[C@@H](C)[C@H]2C)ccc1O [ARISANTETRALONE A],59.7%,91.9%,78.1%,–,–
COc1cc([C@@H]2c3cc(O)c(OC)cc3C(=O)[C@@H](C)[C@H]2C)ccc1O [ARISANTETRALONE B],56.9%,90.8%,75.3%,–,–
COc1cc2c(cc1O)C(=O)[C@@H](C)[C@@H](C)[C@@H]2c1ccc(OC)c(OC)c1 [ARISANTETRALONE C],54.1%,89.3%,76.3%,–,–
COc1cc2c(cc1O)C(=O)[C@H](C)[C@@H](C)[C@@H]2c1ccc(OC)c(OC)c1 [ARISANTETRALONE D],34.1%,83.9%,70.1%,–,–
C/C=C/C[C@@H](C)[C@@H](O)[C@H]1C(=O)N[C@@H](CC)C(=O)N(C)CC(=O)N(C)[C@@H](CC(C)C)C(=O)N[C@@H](C(C)C)C(=O)N(C)[C@@H](CC(C)C)C(=O)N[C@@H](C)C(=O)N[C@H](C)C(=O)N(C)[C@@H](CC(C)C)C(=O)N(C)[C@@H](CC(C)C)C(=O)N(C)[C@@H](C(C)C)C(=O)N1C [CYCLOSPORINE],–,–,–,89.9%,25.5%
COc1cc2c(c(OC)c1OC)-c1c(cc3c(c1OC)OCO3)[C@H](OC(=O)c1ccccc1)[C@@](C)(O)[C@@H](C)C2 [GOMISIN G],46.2%,88.6%,75.8%,–,–
COc1cc(C[C@@H](C)[C@@H](C)Cc2cc(O)c(OC)c(OC)c2)cc(O)c1OC [PREGOMISIN],63.9%,95.6%,83%,–,–
COc1cc2c(c(O)c1OC)-c1c(cc(OC)c(OC)c1OC)C[C@@H](C)[C@@H](C)C2 [SCHISANHENOL],60.8%,76%,80.1%,–,–
